Measured values of several laboratories.
Protocols differ between the studies behind these lines.
Matrix: plasma

For `CC[C@H](C)[C@@H]1NC(=O)[C@@](C)(NC(=O)[C@H](CCCNC(=N)N)NC(=O)[C@H](CC(C)C)NC(=O)[C@@H](NC(=O)[C@H](CCC(N)=O)NC(=O)[C@H](CC(C)C)NC(C)=O)[C@@H](C)O)CCCC=CCCC[C@@](C)(C(=O)N[C@@H](CC(C)C)C(=O)N[C@@H](Cc2ccc3ccccc3c2)C(N)=O)NC(=O)[C@H](CCCNC(=N)N)NC(=O)[C@H](CCC(N)=O)NC1=O`, the AUC(0-t) was 260000 ng·h/mL (male BALB/c mouse; intravenous; 15 mg/kg).
The AUC(0-t) of `CCc1cc(C(=O)NC)c2nccc(N3CCc4c(cc(Cn5ccnc5)cc4-c4cn(C)nc4C(F)(F)F)C3=O)c2c1` is reported as 527000 ng·h/mL (male CD-1 mouse; oral; 150 mg/kg).
`Cc1nc(-c2cnc(NC(C)C)n(C)c2=O)ccc1Oc1ccnc(-c2cnn(C)c2)c1` has an AUC(0-t) of 113000 ng·h/mL (female mouse; oral; 15 mg/kg; single dose).
`CCc1cc(OC)c2nccc(N3CCc4c(cc(Cn5ccnc5)cc4-c4cn(C)nc4C(F)(F)F)C3=O)c2c1` gave an AUC(0-t) of 106000 ng·h/mL (male CD-1 mouse; oral; 50 mg/kg).
`C=CC(=O)N1CC2CC(n3nc(-c4ccc(C(=O)Nc5ccccn5)cc4)c4c(N)ncnc43)CC2C1` (centres unmarked) gave an AUC(0-t) of 588 ng·h/mL (SCID mouse; oral; 3 mg/kg).
`CN1CCC[C@H](CN2c3ccccc3Sc3ccccc32)C1.Cl` gave an AUC(0-t) of 6920 ng·h/mL (mouse; intraperitoneal; 32 mg/kg; single dose).
`CS(=O)(=O)CCNCc1ccc(-c2ccc3ncnc(Nc4ccc(OCc5cccc(F)c5)c(Cl)c4)c3c2)o1` gave an AUC(0-t) of 34100 ng·h/mL (nude mouse; oral; 50 mg/kg; single dose).
The AUC(0-t) of `COc1ccc(C(O)COc2ccc(-c3csc(-c4ccc(OCC(O)c5ccc(OC)c(OC)c5)cc4)n3)cc2)cc1OC` (centres unmarked) is reported as 4700 ng·h/mL (C57BL/6 mouse; intravenous; 3 mg/kg).
